Laboratory results as given in ChEMBL document CHEMBL1123165, “A quantitative structure-activity relationship and molecular graphics analysis of hydrophobic effects in the interactions of inhibitors with alcohol dehydrogenase” (J Med Chem, 1986).

How the values were obtained:
[1] = Partition coefficient (logP); format: physicochemical; conditions: octanol/water
Alcohol dehydrogenase = Alcohol dehydrogenase (Equus caballus, UniProt P00327+P00328); assay: Inhibitory activity against horse liver alcohol dehydrogenase (ADH)
In short: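 Horse liver ADH crystalline suspension, pelleted (12000g, 3 min) to remove ethanol, redissolved in 0.1 M potassium phosphate pH 7.0, diluted 1:10; 0.004 unit per assay. Reaction started with 5 or 10 mM ethanol, NADH read at 340 nm.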

Structure (SMILES) | logP [1] | Log 1/Ki (Alcohol dehydrogenase)
NC(=O)Cc1ccc(OCc2ccc(Br)cc2)cc1 | 2.97 | 5.7
NC(=O)Cc1ccc(OCc2ccccc2)cc1 | 2.11 | 5.7
CCCCCc1cn[nH]c1 | 2.96 | 8.6
CCCCCOc1ccc(CNC=O)cc1 |  | 7.52
NC(=O)C(Br)Br | 0.18 | 2.49
NC(=O)Cc1ccc(I)cc1 | 1.57 | 5.1
NC(=O)Cc1ccc(Cl)cc1 | 1.16 | 4.7
NC(=O)C(Cl)Cl | -0.03 | 2.19
NC(=O)C(F)F | -0.76 | 1.12
CC(C)Oc1ccc(CC(N)=O)cc1 | 1.3 | 4.1
CCOc1ccc(CC(N)=O)cc1 | 0.83 | 4.1
CCCOc1ccc(CC(N)=O)cc1 | 1.5 | 4.6
COc1ccc(CC(N)=O)cc1 | 0.43 | 4.15
CC(C)CCOc1ccc(CC(N)=O)cc1 | 2.38 | 5.22
CCCCOc1ccc(CNC=O)cc1 |  | 7.4
C=C(C)C(N)=O | -0.71 | 3.02
NC(=O)Cc1ccc(F)cc1 | 0.59 | 4.19
CCCCCCc1cn[nH]c1 | 3.46 | 8.88
NC(=O)C(Cl)(Cl)Cl | 0.79 | 2.07
CCCCOc1ccc(CC(N)=O)cc1 | 2.04 | 5.15

Structure (SMILES) | logP [1] | Log 1/Ki (Alcohol dehydrogenase)
O=CNCc1ccc(OCc2ccccc2)cc1 |  | 7.82
NC(=O)CCl | -0.59 | 2.12
O=CNCc1ccc(O)cc1 |  | 5.75
CCCCCOc1ccc(CC(N)=O)cc1 | 2.58 | 5.92
CCC(CC)C(N)=O | 0.53 | 3.41
CCCc1cn[nH]c1 | 1.96 | 7.65
NC(=O)Cc1ccc(Br)cc1 | 1.31 | 4.7
NC(=O)Cc1ccc(OCC2CCCCC2)cc1 | 3.42 | 6
CCCCCCc1ccc(CNC=O)cc1 |  | 7.58
C/C=C(\C)C(N)=O | -0.21 | 3.15
C/C=C/C(N)=O | -0.51 | 2.89
NC(=O)CBr |  | 2.24
C=CC(N)=O [ACRYLAMIDE] | -1.01 | 2.11
Cc1cn[nH]c1 [FOMEPIZOLE] | 0.96 | 6.85
NC(=O)CI [IODOACETAMIDE] | 0.15 | 2.72
CC(C)C(N)=O [ISOBUTYRAMIDE] | -0.39 | 3.77
NC(=O)CF [MONOFLUOROACETAMIDE] | -1.03 | 1.41
CC(C)(C)C(N)=O [PIVALAMIDE] | 0.15 | 2.46
c1cn[nH]c1 [PYRAZOLE] | 0.26 | 5.73
NC(=O)C(F)(F)F [TRIFLUOROACETAMIDE] | -0.11 | 1.33
